Results taken from ChEMBL document CHEMBL4680209, “Design, synthesis, and evaluation of new 2-(quinoline-4-yloxy)acetamide-based antituberculosis agents” (Eur J Med Chem, 2020).
Converted amounts (≈) assume the structure as drawn.

What was measured:
[1] = system: Mycobacterium tuberculosis H37Rv; test: Inhibition of Mycobacterium tuberculosis H37Rv ATCC 27294 QcrB assessed as reduction in bacterial growth by resazurin reduction microplate assay
How it was run: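 REMA in Middlebrook 7H9 with 10% ADC and 5% DMSO. Compounds come from 2 mg/mL DMSO stocks as 10-point 2-fold serial dilutions, with a top concentration of 5–40 µg/mL set by solubility. MIC is the lowest concentration preventing resazurin blue-to-pink conversion. Three independent experiments; the modal or highest value is reported, in µM.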

[2] = Cytotoxicity against African green monkey Vero cells assessed as reduction in cell viability measured after 72 hrs by neutral red uptake assay; format: cell-based; settings: chlorocebus sabaeus
How it was run: (§1)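 Vero (2×10^3 cells/well) or HepG2 (4×10^3 cells/well) in DMEM with 10% inactivated FBS, seeded 24 h, treated at 1, 5 and 20 µM in 2% DMSO for 72 h at 37 °C, 5% CO2. After PBS wash, neutral red (25 µg/mL, serum-free medium) for 3 h; dye extracted with acetic acid/EtOH/water (1:50:49) for 30 min; absorbance 562 nm; viability versus 2% DMSO controls.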

[3] = Cytotoxicity against human HepG2 cells assessed as reduction in cell viability measured after 72 hrs by MTT assay; format: cell-based
How it was run: (§2)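 Vero (2×10^3 cells/well) or HepG2 (4×10^3 cells/well) grown in DMEM with 10% inactivated FBS, gentamicin and amphotericin B, seeded 24 h, then exposed to compound at 1, 5 and 20 µM (2% DMSO) for 72 h at 37 °C, 5% CO2. MTT (5 mg/mL) added for 4 h; absorbance 570/655 nm. Viability relative to 2% DMSO control wells; CC50 derived.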

[4] = Cytotoxicity against human HepG2 cells assessed as reduction in cell viability measured after 72 hrs by neutral red uptake assay; format: cell-based; how it was run: as §1
[5] = Intrinsic clearance in human liver S9 fraction at 2 uM measured after 30 mins in presence of NADPH by HPLC-MS analysis; format: ADME, subcellular; settings: read-out: CLH
How it was run: (§3)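 Compound at 2 µM incubated at 37°C with 1 mg/mL human liver S9 fraction (9,000 × g post-mitochondrial supernatant) containing NADPH. Remaining compound quantified by HPLC-MS/MS at 0, 5, 15 and 30 min to give in vitro disappearance half-life and intrinsic clearance (mL/min/kg). Verapamil served as positive control.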

[6] = Half life in human liver S9 fraction at 2 uM measured after 30 mins in presence of NADPH by HPLC-MS analysis; format: ADME, subcellular; how it was run: as §3
[7] = Cytotoxicity against African green monkey Vero cells assessed as reduction in cell viability measured after 72 hrs by MTT assay; format: cell-based; settings: chlorocebus sabaeus; how it was run: as §2
[8] = system: RAW264.7; test: Inhibition of Mycobacterium tuberculosis H37Rv ATCC 27294 QcrB infected in mouse RAW264.7 cells assessed as colony forming unit at 5 uM measured after 5 days (reference value: 4.66 +/- 0.23 log10CFU); format: cell-based; settings: time 5.0 day
[9] = Ratio of MIC for inhibition of Mycobacterium tuberculosis H37Rv ATCC 27294 QcrB assessed as reduction in bacterial growth to MIC for inhibition of Mycobacterium tuberculosis PT2 clinical isolate QcrB assessed as reduction in bacterial growth
[10] = Ratio of MIC for inhibition of Mycobacterium tuberculosis H37Rv ATCC 27294 QcrB assessed as reduction in bacterial growth to MIC for inhibition of Mycobacterium tuberculosis PT12 clinical isolate QcrB assessed as reduction in bacterial growth
[11] = Ratio of MIC for inhibition of Mycobacterium tuberculosis H37Rv ATCC 27294 QcrB assessed as reduction in bacterial growth to MIC for inhibition of Mycobacterium tuberculosis PT20 clinical isolate QcrB assessed as reduction in bacterial growth

In the case of `CO[C@H]1/C=C/O[C@@]2(C)Oc3c(C)c(O)c4c(O)c(c(/C=N/N5CCN(C)CC5)c(O)c4c3C2=O)NC(=O)/C(C)=C\C=C\[C@H](C)[C@H](O)[C@@H](C)[C@@H](O)[C@@H](C)[C@H](OC(C)=O)[C@@H]1C`, the MIC [1] is reported as 0.05 µM (≈ 0.0411 µg/mL).

Work on `COc1ccc2nc(C)cc(OCc3ccc(Cl)c(Cl)c3)c2c1` yielded a CC50 at 72 h [2] of over 20 µM, an MIC [1] of 0.3 µM (≈ 0.104 µg/mL) and a CC50 at 72 h [3] of 14.4 µM. For the same compound, the CC50 at 72 h [4] was 14.9 µM, the CLint scaled at 2 µM [5] was 12.6 mL/min/kg and the half-life at 2 µM [6] was 30.6 min. The CC50 at 72 h [7] was over 20 µM and the Activity [8] was 3.8 log10CFU.

`COc1ccc2nc(C)cc(OCc3ccc(C(C)C)cc3)c2c1` gave a CC50 at 72 h [2] of over 20 µM, an MIC [1] of 1.9 µM (≈ 0.611 µg/mL) and a Ratio [9] of 1.9. The Ratio [10] was 1.9, the CC50 at 72 h [3] was 13.1 µM and the CC50 at 72 h [4] was 13 µM. The CLint scaled at 2 µM [5] was 17.4 mL/min/kg, the Ratio [11] was 1.9 and the half-life at 2 µM [6] was 10 min. For the same compound, the CC50 at 72 h [7] was over 20 µM.

`COc1ccc2nc(C)cc(OCC(=O)c3ccc(Cl)c(Cl)c3)c2c1` gave an MIC [1] of 6.6 µM (≈ 2.48 µg/mL).

For `COc1ccc2nc(C)cc(OCc3ccc(C(F)(F)F)cc3)c2c1`, the MIC [1] was 7.2 µM (≈ 2.5 µg/mL).

`COc1ccc2nc(C)cc(OCc3cccc(Cl)c3Cl)c2c1` showed an MIC [1] of 28.7 µM (≈ 9.99 µg/mL).

Work on `COc1ccc2nc(C)cc(OCC(=O)c3ccccc3OC)c2c1` yielded an MIC [1] of 29.6 µM (≈ 9.99 µg/mL).

Compound `COc1ccc2nc(C)cc(OCC(=O)c3ccccc3)c2c1` has a CC50 at 72 h [2] of over 20 µM, an MIC [1] of 1.3 µM (≈ 0.4 µg/mL) and a CC50 at 72 h [3] of over 20 µM. It also gave a CC50 at 72 h [4] of over 20 µM, a CLint scaled at 2 µM [5] of 7.1 mL/min/kg and a half-life at 2 µM [6] of 87.5 min. For the same compound, the CC50 at 72 h [7] was over 20 µM and the Activity [8] was 4.06 log10CFU.

`COc1ccc2nc(C)cc(OCc3ccccc3F)c2c1` showed an MIC [1] of 19.2 µM (≈ 5.71 µg/mL).

Work on `COc1ccc2nc(C)cc(OCC(=O)c3ccc(CC(C)C)cc3)c2c1` yielded an MIC [1] of 6.9 µM (≈ 2.51 µg/mL).

In the case of `COc1ccc2nc(C)cc(OCc3ccc([N+](=O)[O-])cc3)c2c1`, the MIC [1] is reported as 30.8 µM (≈ 9.99 µg/mL).

In the case of `COc1ccc2nc(C)cc(OCc3ccc(Br)c(Cl)c3)c2c1`, the MIC [1] is reported as 1.6 µM (≈ 0.628 µg/mL).

For `COc1ccc2nc(C)cc(OCC(=O)c3ccc(-c4ccccc4)cc3)c2c1`, the MIC [1] was 13 µM (≈ 4.98 µg/mL).

With `COc1ccc2nc(C)cc(OCc3ccc(Cl)cc3)c2c1` the MIC [1] was 15.9 µM (≈ 4.99 µg/mL).

Compound `COc1ccc2nc(C)cc(OCc3ccccc3Cl)c2c1` has an MIC [1] of 18.8 µM (≈ 5.9 µg/mL).

In the case of `COc1ccc2nc(C)cc(OCC(=O)c3ccc(Br)cc3)c2c1`, the MIC [1] is reported as 14.6 µM (≈ 5.64 µg/mL).

For `COc1ccc2nc(C)cc(OCc3ccc(Br)cc3)c2c1`, the MIC [1] was 13.9 µM (≈ 4.98 µg/mL).

`COc1ccc2nc(C)cc(OCc3cccc(F)c3)c2c1` gave an MIC [1] of 16.8 µM (≈ 5 µg/mL).

Compound `COc1ccc2nc(C)cc(OCc3ccccc3)c2c1` has an MIC [1] of 5.6 µM (≈ 1.56 µg/mL).

Compound `COc1ccc2nc(C)cc(OCC(=O)c3ccc(Cl)cc3)c2c1` has an MIC [1] of 12.9 µM (≈ 4.41 µg/mL).

In the case of `COc1ccc2nc(C)cc(OCc3ccc(F)cc3)c2c1`, the MIC [1] is reported as 16.8 µM (≈ 5 µg/mL).

`COc1cccc(COc2cc(C)nc3ccc(OC)cc23)c1` showed an MIC [1] of 32.3 µM (≈ 9.99 µg/mL).

With `COc1ccc2nc(C)cc(OCC(=O)c3ccc(C)cc3)c2c1` the MIC [1] was 15.6 µM (≈ 5.01 µg/mL).

`COc1ccc2nc(C)cc(OCc3ccc(F)c(F)c3)c2c1` showed an MIC [1] of 3.9 µM (≈ 1.23 µg/mL).

In the case of `COc1ccc2nc(C)cc(OCC(=O)c3cccc(Cl)c3)c2c1`, the CC50 at 72 h [2] is reported as over 20 µM, the MIC [1] is reported as 1.8 µM (≈ 0.615 µg/mL) and the Ratio [9] is reported as 1.9. It also gave a Ratio [10] of 1.9, a CC50 at 72 h [3] of over 20 µM and a CC50 at 72 h [4] of over 20 µM. For the same compound, the CLint scaled at 2 µM [5] was 7.7 mL/min/kg, the Ratio [11] was 1.9 and the half-life at 2 µM [6] was 78.2 min. It also gave a CC50 at 72 h [7] of over 20 µM and an Activity [8] of 3.8 log10CFU.

For `COc1cccc(C(=O)COc2cc(C)nc3ccc(OC)cc23)c1`, the MIC [1] was 14.8 µM (≈ 4.99 µg/mL).

With `COc1ccc2nc(C)cc(OC(C)C(=O)c3ccccc3)c2c1` (stereo unspecified) the MIC [1] was 31.1 µM (≈ 9.99 µg/mL).

`COc1ccc2nc(C)cc(OCCc3ccccc3)c2c1` showed an MIC [1] of 34.1 µM (≈ 10 µg/mL).

In the case of `COc1ccc2nc(C)cc(OCc3ccc4ccccc4c3)c2c1`, the MIC [1] is reported as 7.6 µM (≈ 2.5 µg/mL).

Compound `COc1ccc2nc(C)cc(OCc3cccc(C(F)(F)F)c3)c2c1` has an MIC [1] of 7.2 µM (≈ 2.5 µg/mL).

`COc1ccc2nc(C)cc(OCc3cccc(Cl)c3)c2c1` gave an MIC [1] of 7.9 µM (≈ 2.48 µg/mL).

With `COc1ccc2nc(C)cc(OCc3ccc(C(C)(C)C)cc3)c2c1` the MIC [1] was 3.7 µM (≈ 1.24 µg/mL).

Compound `COc1ccc2nc(C)cc(OCC(=O)c3ccc(F)cc3)c2c1` has an MIC [1] of 30.7 µM (≈ 9.99 µg/mL).

In the case of `COc1ccc(C(=O)COc2cc(C)nc3ccc(OC)cc23)cc1`, the MIC [1] is reported as 7.4 µM (≈ 2.5 µg/mL).

In the case of `COc1cc(COc2cc(C)nc3ccc(OC)cc23)cc(OC)c1`, the MIC [1] is reported as 29.5 µM (≈ 10 µg/mL).

In the case of `COc1ccc2nc(C)cc(OCc3cccc(Br)c3)c2c1`, the MIC [1] is reported as 13.9 µM (≈ 4.98 µg/mL).

Work on `NNC(=O)c1ccncc1` yielded an MIC [1] of 2.3 µM (≈ 0.315 µg/mL).

`COc1ccc2nc(C)cc(OCc3ccc4c(c3)OCO4)c2c1` showed an MIC [1] of 30.9 µM (≈ 9.99 µg/mL).
